Reference: ChEMBL document CHEMBL1152337, “Antimicrobial ambiguine isonitriles from the cyanobacterium Fischerella ambigua” (J Nat Prod, 2009)
pIC50: −log10 of the molar value. Converted amounts (≈) assume the structure as drawn.

Assays:
Bacillus anthracis = assay: Antimicrobial activity against Bacillus anthracis; format: functional
Method in brief: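 Compounds tested over 100 µg/mL down to 48.8 ng/mL. MIC taken as the lowest concentration preventing visible bacterial growth.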

Staphylococcus aureus = assay: Antimicrobial activity against Staphylococcus aureus by broth microdilution assay; format: functional
[1] = test system: Mycolicibacterium smegmatis; assay: Antimicrobial activity against Mycobacterium smegmatis by broth microdilution assay; format: functional
Candida albicans = assay: Antimicrobial activity against Candida albicans by broth microdilution assay; format: functional
Vero = assay: Cytotoxicity against african green monkey Vero cells; format: cell-based; details: Chlorocebus sabaeus
[2] = test system: Mycobacterium tuberculosis; assay: Antimicrobial activity against Mycobacterium tuberculosis H37Rv by microplate Alamar blue assay; format: functional
Method in brief: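 Virulent H37Rv strain in a microplate Alamar blue assay. MIC defined as the lowest concentration giving at least 90% growth inhibition.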

[3] = Selectivity ratio of MIC for Mycobacterium tuberculosis H37Rv to MIC for Bacillus anthracis; format: functional

[C-]#[N+][C@H]1[C@@](C)(C=C)[C@H](Cl)C[C@@H]2C(C)(C)c3cccc4[nH]c(C(C)(C)C=C)c(c34)[C@]21O [AMBIGUINE B ISONITRILE]
MIC (Bacillus anthracis): 3.7 µM (≈ 1.57 µg/mL)
MIC (Staphylococcus aureus): 10.9 µM (≈ 4.61 µg/mL)
MIC [1]: 27.8 µM (≈ 11.8 µg/mL)
MIC (Candida albicans): 1.7 µM (≈ 0.719 µg/mL)
pIC50 (Vero): 4.23

CO[C@H]1/C=C/O[C@@]2(C)Oc3c(C)c(O)c4c(O)c(c(/C=N/N5CCN(C)CC5)c(O)c4c3C2=O)NC(=O)/C(C)=C\C=C\[C@H](C)[C@H](O)[C@@H](C)[C@@H](O)[C@@H](C)[C@H](OC(C)=O)[C@@H]1C [RIFAMPIN]
MIC [2]: 0.1 µM (≈ 0.0823 µg/mL)
pIC50 (Vero): 4.01

CC(=O)N1CCN(c2ccc(OCC3COC(Cn4ccnc4)(c4ccc(Cl)cc4Cl)O3)cc2)CC1 (stereo not given) [KETOCONAZOLE]
MIC (Candida albicans): 0.03 µM (≈ 0.0159 µg/mL)

[C-]#[N+][C@@H]1[C@@H]2c3c[nH]c4cccc(c34)C(C)(C)[C@H]2C[C@@H](Cl)[C@]1(C)C=C [HAPALINDOLE G]
MIC [2]: 6.8 µM (≈ 2.3 µg/mL)
MIC (Bacillus anthracis): > 128 µM
MIC (Staphylococcus aureus): > 128 µM
MIC [1]: 34 µM (≈ 11.5 µg/mL)
MIC (Candida albicans): > 128 µM
pIC50 (Vero): < 3.89
Ratio [3]: 50

[C-]#[N+][C@]12C[C@@H](O)C(C)(C)c3[nH]c4cccc5c4c3[C@]1(O)[C@H](C[C@@H](Cl)[C@]2(C)C=C)C5(C)C [AMBIGUINE M ISONITRILE]
MIC [2]: 7.5 µM (≈ 3.29 µg/mL)
MIC (Bacillus anthracis): 28.5 µM (≈ 12.5 µg/mL)
MIC (Staphylococcus aureus): 4.7 µM (≈ 2.06 µg/mL)
MIC [1]: 25.8 µM (≈ 11.3 µg/mL)
MIC (Candida albicans): 1.1 µM (≈ 0.483 µg/mL)
pIC50 (Vero): 4.10

[C-]#[N+][C@]12[C@@H](O)[C@H](O)C(C)(C)c3[nH]c4cccc5c4c3[C@]1(O)[C@H](C[C@@H](Cl)[C@]2(C)C=C)C5(C)C [AMBIGUINE F ISONITRILE]
MIC [2]: 61.2 µM (≈ 27.8 µg/mL)
pIC50 (Vero): 4.24

[C-]#[N+][C@]12C[C@@H](O)C(C)(C)c3[nH]c4cccc5c4c3[C@]1(O)[C@H](CC[C@]2(C)C=C)C5(C)C [AMBIGUINE N ISONITRILE]
MIC [2]: 27.1 µM (≈ 11 µg/mL)
MIC (Bacillus anthracis): 30.9 µM (≈ 12.5 µg/mL)
MIC (Staphylococcus aureus): 5.5 µM (≈ 2.23 µg/mL)
MIC [1]: 48.8 µM (≈ 19.7 µg/mL)
MIC (Candida albicans): < 1 µM
pIC50 (Vero): 3.93

[C-]#[N+][C@@H]1[C@H]2c3c[nH]c4cccc(c34)C(C)(C)[C@@H]2CC[C@]1(C)C=C [HAPALINDOLE H]
MIC [2]: 58.8 µM (≈ 17.9 µg/mL)
MIC (Bacillus anthracis): > 128 µM
MIC (Staphylococcus aureus): > 128 µM
MIC [1]: 39.6 µM (≈ 12.1 µg/mL)
MIC (Candida albicans): 5.1 µM (≈ 1.55 µg/mL)
pIC50 (Vero): < 3.89

GENTAMICIN
MIC (Staphylococcus aureus): 1.4 µM

[C-]#[N+][C@]12[C@H](O)C(=O)C(C)(C)c3[nH]c4cccc5c4c3[C@]1(O)[C@H](C[C@@H](Cl)[C@]2(C)C=C)C5(C)C [AMBIGUINE O ISONITRILE]
MIC (Bacillus anthracis): 13.8 µM (≈ 6.25 µg/mL)
pIC50 (Vero): 4.09

O=C(O)c1cn(C2CC2)c2cc(N3CCNCC3)c(F)cc2c1=O [CIPROFLOXACIN]
MIC (Bacillus anthracis): 0.2 µM (≈ 0.0663 µg/mL)

[C-]#[N+][C@@H]1[C@@H]2c3c(C(C)(C)C=C)[nH]c4cccc(c34)C(C)(C)[C@H]2C[C@@H](Cl)[C@]1(C)C=C [AMBIGUINE A ISONITRILE]
MIC [2]: 46.7 µM (≈ 19 µg/mL)
MIC (Bacillus anthracis): 1 µM (≈ 0.407 µg/mL)
MIC (Staphylococcus aureus): 1.8 µM (≈ 0.733 µg/mL)
MIC [1]: 14.8 µM (≈ 6.02 µg/mL)
MIC (Candida albicans): < 1 µM
pIC50 (Vero): 4.59

[C-]#[N+][C@]12[C@H]3O[C@H]3C(C)(C)c3[nH]c4cccc5c4c3[C@]1(O)[C@H](C[C@@H](Cl)[C@]2(C)C=C)C5(C)C [AMBIGUINE E ISONITRILE]
MIC [2]: 21 µM (≈ 9.18 µg/mL)
MIC (Bacillus anthracis): 3.6 µM (≈ 1.57 µg/mL)
MIC (Staphylococcus aureus): 1.5 µM (≈ 0.655 µg/mL)
MIC [1]: 1.4 µM (≈ 0.612 µg/mL)
MIC (Candida albicans): < 0.9 µM
pIC50 (Vero): 4.37

[C-]#[N+][C@]12C=CC(C)(C)c3[nH]c4cccc5c4c3[C@]1(O)[C@H](C[C@@H](Cl)[C@]2(C)C=C)C5(C)C [AMBIGUINE K ISONITRILE]
MIC [2]: 6.6 µM (≈ 2.78 µg/mL)
MIC (Bacillus anthracis): 7.4 µM (≈ 3.12 µg/mL)
MIC (Staphylococcus aureus): 4.6 µM (≈ 1.94 µg/mL)
MIC [1]: 23.7 µM (≈ 9.98 µg/mL)
MIC (Candida albicans): < 0.9 µM
pIC50 (Vero): 4.27

[C-]#[N+][C@@H]1[C@]2(O)c3c(C(C)(C)C=C)[nH]c4cccc(c34)C(C)(C)[C@H]2CC[C@]1(C)C=C [AMBIGUINE C ISONITRILE]
MIC [2]: 7 µM (≈ 2.72 µg/mL)
MIC (Bacillus anthracis): 16.1 µM (≈ 6.26 µg/mL)
MIC (Staphylococcus aureus): 7.4 µM (≈ 2.88 µg/mL)
MIC [1]: 59.6 µM (≈ 23.2 µg/mL)
MIC (Candida albicans): < 1 µM
pIC50 (Vero): 4.11

COc1c(N2C[C@@H]3CCCN[C@@H]3C2)c(F)cc2c(=O)c(C(=O)O)cn(C3CC3)c12 [MOXIFLOXACIN]
MIC [1]: 0.7 µM (≈ 0.281 µg/mL)

[C-]#[N+][C@]12C=CC(C)(C)c3[nH]c4cccc5c4c3[C@]1(O)[C@H](CC[C@]2(C)C=C)C5(C)C [AMBIGUINE L ISONITRILE]
MIC [2]: 11.7 µM (≈ 4.52 µg/mL)
MIC (Bacillus anthracis): 16.2 µM (≈ 6.26 µg/mL)
MIC (Staphylococcus aureus): 10.5 µM (≈ 4.06 µg/mL)
MIC [1]: 29.3 µM (≈ 11.3 µg/mL)
MIC (Candida albicans): < 1 µM
pIC50 (Vero): 4.35
